Test results: PMC7029794 (Cancer chemotherapy and pharmacology, 2019)
Like-named read-outs stand apart in the source and are kept apart here.

Legend:
[1] = adults at the recommended dose; cited from earlier work
[2] = in vivo, po, 30 mg/kg, cited from earlier work
[3] = CF1 mice, 5 minutes after injection, cited from earlier work
[4] = Ribociclib protein binding in mouse plasma; type: in vitro ADME; conditions: CD1, mouse
Summary of the method: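 The test compound was spiked into CD1 mouse plasma (sodium heparin) at final 500, 1000, 2500 and 5000 ng/ml. Spiked plasma was ultrafiltered through a 10 kDa cut-off device by centrifugation for 30 min at 3600 rpm, 37°C, and the filtrate was stored at −80°C. Fraction unbound was calculated as the filtrate concentration divided by the total plasma concentration.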

[5] = type: in vivo, CD1 nude mice
Summary of the method: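 Female CD1 nude mice (n=9) bearing cortical SJ-DIPGx7 allografts received a single oral 100 mg/kg dose (10 mg/ml in 0.5% methyl cellulose). Sampling used a population design with multiple samples per mouse up to 24 h: retro-orbital bleeds and terminal cardiac puncture, into heparin. Plasma was assayed by LC-MS/MS. A one-compartment model with an oral dosing compartment was fitted by nonlinear mixed-effects modelling (NONMEM).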

[6] = Cerebral microdialysis study in non-tumor bearing mice; type: in vivo, CD1 nude mice; conditions: 100 mg/kg oral
Summary of the method: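 After a single oral 100 mg/kg dose, brain ECF was microdialysed with Ringer's after at least 1 h probe equilibration. Plasma was sampled at 0.08, 1.5 and 7 h (some at 24 h). ECF was corrected by in vitro probe recovery at 1 μg/mL, 37°C, 0.5 μL/min. A one-compartment plus ECF compartment model was fitted in NONMEM with plasma parameters fixed.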

[7] = Cerebral microdialysis study in mice bearing SJ-DIPGx7; type: in vivo, CD1 nude mice; conditions: glioma mice, 100 mg/kg oral
Summary of the method: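 Female CD1 nude mice with cortical allografts of 1·10^6 SJ-DIPGx7 cells (n=16); a guide cannula was implanted stereotactically into the cortex. After a single oral 100 mg/kg dose, tumor ECF was microdialysed with Ringer's after at least 1 h probe equilibration, and plasma was sampled at 0.08, 1.5 and 7 h (some at 24 h). ECF values were corrected by per-probe in vitro recovery. Data were fitted in NONMEM with plasma parameters and V3 fixed.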

CDK-cyclin D1 = conditions: read-out: IC50 for CDK-cyclin D1; no reference given; cited from earlier work
[8] = cited from earlier work
[9] = Full-plasma PK study, glioma mice, 100 mg/kg oral

CCN1CCN(Cc2ccc(Nc3ncc(F)c(-c4cc(F)c5nc(C)n(C(C)C)c5c4)n3)nc2)CC1 [abemaciclib]
plasma AUC [1]: 5520 ng·h/mL
Kp,brain ([2]; 24 h): 0.21 ± 0.04
Kp,uu ([2]; 24 h): 0.03 ± 0.01
plasma AUC [2]: 69,300 ng/ml*hr

CC(=O)c1c(C)c2cnc(Nc3ccc(N4CCNCC4)cn3)nc2n(C2CCCC2)c1=O [palbociclib]
Kp,uu [3]: 0.01 ± 0.003
Kp,brain ([3]; dose 0.5 μmole/kg): 0.13 ± 0.04

CN(C)C(=O)c1cc2cnc(Nc3ccc(N4CCNCC4)cn3)nc2n1C1CCCC1 [ribociclib, Ribociclib]
fraction unbound at 30 min [4]: 0.23
half-life ([5]; CD1 nude, mouse, plasma, po, 100 mg/kg): 4.67 ± 0.64 h
θCL Clearance, Estimate (%RSE) [5, 9]: 2.78 (1.8) L/hr/kg
θKa First-order absorption constant, Estimate (%RSE) [5, 9]: 2.75 (5.26) 1/hr
θVc Volume of central compartment, Estimate (%RSE) [5, 9]: 18.6 (3.87) L/kg
θCL23 Influx clearance from plasma to ECF compartment, Estimate (%RSE) [6]: 0.124 (26.8) L/hr/kg
θCL32 Efflux clearance from ECF to plasma compartment, Estimate (%RSE) [6]: 7.78 (8.81) L/hr/kg
AUC(0-t) ([6]; CD1 nude, mouse, brain ECF, po, 100 mg/kg, Brain/tumor ECF AUC0–24h, n=12, brain ECF): 736 ± 610 ng·h/mL
AUC(0-t) ([7]; CD1 nude, mouse, tumor ECF, po, 100 mg/kg, Brain/tumor ECF AUC0–24h, n=16, tumor ECF): 433 ± 451 ng·h/mL
θCL23 Influx clearance from plasma to ECF compartment, Estimate (%RSE) [7]: 0.000000838 (24) L/hr/kg
θCL32 Efflux clearance from ECF to plasma compartment, Estimate (%RSE) [7]: 0.0000808 (11.5) L/hr/kg
IC50 (CDK-cyclin D1): 10 nM
fraction unbound ([8]; assumed value for phase I comparison): 0.30
unbound AUC ([8]; phase I study, assuming a fraction unbound of 0.30): ~ 6000 ng/ml*hr
